The list is not random: actives were taken first. Their share in the collection is about 4.1%.
Tb MetRS inh = Trypanosoma brucei MetRS inhibition; purified T. brucei MetRS, ATP depletion, Kinase-Glo luminescence; inhibition, % at 11.9 µM; actives 0.4% (n = 360,000); AID 624268;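 active = inhibition above a per-plate cutoff of the control wells' mean inhibition plus 3 SD, cut at about 5.5% in these data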;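 also: 0% = DMSO wells median and 100% = median of wells with control inhibitor compound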
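assay system = parasite MetRS enzyme | timing = 15 min preincubation, 2 h reaction, all 25 °C | evaluation = percent inhibition relative to median high and low control wells | medium = HEPES buffer containing pyrophosphatase, BSA, spermine, DTT | compound = single dose, 11.9 µM final nominal, 0.9% final DMSO | detection = Kinase-Glo luminescence, ATP depletion format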
SMARCA2 act = activators of SMARCA2 function; MG213 cells, MMTV-luciferase reporter, dexamethasone, overnight; actives 1% (n = 370,000); activation, % at 9.1 µM; in the data active = activation above about 7.8%;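 also: 0% = vehicle wells and 100% = reference activator wells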
AHR activator = activators of human aryl hydrocarbon receptor. P35869. AHR-responsive luciferase reporter cells, luminescence. activation, % at 5 µM. actives 2.5% (n = 320,000); in the data active = activation above about 47%;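 also: 0% = vehicle wells and 100% = reference agonist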
Target sequence (P35869 whole entry, looked up): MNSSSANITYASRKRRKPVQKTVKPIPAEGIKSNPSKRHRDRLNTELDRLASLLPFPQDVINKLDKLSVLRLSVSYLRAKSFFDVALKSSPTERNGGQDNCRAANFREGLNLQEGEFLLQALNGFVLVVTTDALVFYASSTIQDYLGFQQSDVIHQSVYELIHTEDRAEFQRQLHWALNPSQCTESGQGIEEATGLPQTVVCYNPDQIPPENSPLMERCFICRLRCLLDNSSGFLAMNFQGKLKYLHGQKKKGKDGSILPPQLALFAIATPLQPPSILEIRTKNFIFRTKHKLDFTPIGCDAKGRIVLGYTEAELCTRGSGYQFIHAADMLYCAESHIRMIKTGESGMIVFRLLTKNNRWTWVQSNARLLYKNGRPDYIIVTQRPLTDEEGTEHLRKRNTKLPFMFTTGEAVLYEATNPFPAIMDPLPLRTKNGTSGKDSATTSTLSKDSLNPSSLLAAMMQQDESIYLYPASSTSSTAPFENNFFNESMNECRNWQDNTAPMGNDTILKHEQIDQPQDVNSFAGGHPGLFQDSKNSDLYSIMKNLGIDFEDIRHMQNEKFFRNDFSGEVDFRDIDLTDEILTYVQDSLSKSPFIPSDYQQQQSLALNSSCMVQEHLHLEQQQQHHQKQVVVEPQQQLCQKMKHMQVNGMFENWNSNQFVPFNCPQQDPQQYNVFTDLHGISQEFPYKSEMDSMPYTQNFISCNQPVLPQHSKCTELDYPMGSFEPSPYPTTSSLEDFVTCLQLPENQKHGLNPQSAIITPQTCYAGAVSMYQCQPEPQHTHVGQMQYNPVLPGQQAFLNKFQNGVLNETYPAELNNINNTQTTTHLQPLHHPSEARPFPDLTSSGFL
H9c2 TAG inh = reduces triacylglycerol accumulation in H9c2 cells | Nile Red lipid (TAG) fluorescence; cells loaded with 200 µM oleic acid | inhibition, % at 12.5 µM | actives 0.66% (n = 230,000) | AID 651582;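 active = pattern-corrected inhibition of lipid staining of at least 50% with the nuclear-stain viability signal not falling by more than 50%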;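 also: 0% = DMSO wells and 100% = triacsin C control wells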
Efflux pump mplx = inhibitors of Candida antifungal efflux pumps expressed in yeast; inhibition, % at 10 µM; S. cerevisiae Candida pump triplex, Nile Red efflux; actives 0.44% (n = 330,000);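 active = plate passing quality check with inhibition over a set limit, or well fluorescence over plate mean plus 4 SD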;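 also: Nile Red retained in pooled yeast measured as flow cytometry median fluorescence; 0% = buffer negative control and 100% = Enniatin B positive control; higher means more Nile Red kept so more efflux inhibition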
* marks the source's active call; other numbers are inactive results; nt = no result shown.

SMILES	Tb MetRS inh	SMARCA2 act	AHR activator	H9c2 TAG inh	Efflux pump mplx
Fc1cccc(/C=N/Nc2nncc3ccccc23)c1	-0.1	2.5	55.3*	nt	0.0
Cc1ccc(C(=O)CSc2nnc(-c3ccccn3)n2-c2ccccc2)cc1	nt	1.8	nt	nt	nt
CCCc1ccc(NC(=O)C2CCCN(c3cnccn3)C2)cc1 (stereo unspecified)	-0.5	0.6	47.9*	nt	0.5
CS(=O)(=O)N1CCN(c2ncnc3c2cnn3-c2ccccc2)CC1	-0.7	0.8	1.9	-4.5	-0.3
CCOC(=O)c1[nH]c2ccccc2c1NC(=S)Nc1cccc(C)c1	-0.7	-0.8	72.4*	12.2	-0.2
N#Cc1cc(N)c(Nc2ccccc2)cc1C#N	8.2*	-0.6	-2.9	nt	-0.1
CCOc1cccc(-c2nnc(SCC(=O)Nc3ccc4c(c3)OCO4)n2N)c1	nt	-4.7	nt	nt	nt
Cc1ccc(/C=N/NC(=S)NCCc2ccccc2)s1	-0.4	0.7	24.7	-4.9	0.1
CC(=NNc1nc2ccccc2o1)c1ncccn1	-0.5	-5.3	nt	50.6*	nt
CC(=NNC(=S)N1CC2CCC(CC2)C1)c1cccc(C)n1	-0.4	-2.4	nt	53.2*	nt
CC(=O)C1=C(C)NC(SCC(=O)c2cc(Cl)ccc2Cl)=C(C#N)C1c1ccco1 (stereo unspecified)	-1.5	-2.9	83.3*	nt	0.0
Cc1ccc(NC(=O)CSc2nc(-c3ccco3)cc(C(F)(F)F)n2)cc1C	-1.2	-1.5	0.0	nt	0.0
COc1cc(NC(=O)c2cccc(Cl)c2)c(OC)cc1NC(=O)CN1CCOCC1	-1.8	-1.4	63.1*	-0.9	0.2
CCc1cc(C(=O)OC)c(NC(=O)CN2CCN(C(=O)c3ccco3)CC2)s1	-0.7	-0.3	-1.3	-0.4	0.2
c1ccc(CSC2=NNC(c3ccccn3)S2)cc1 (stereo unspecified)	-0.1	-3.1	-3.3	66.5*	0.3
Cc1ccc(Nc2nc(-c3sc(C)nc3C)cs2)cc1	-1.0	-2.3	61.5*	nt	0.1
C[C@H]1COc2cc(Br)ccc2S(=O)(=O)N1Cc1cn(CCC2OCCO2)nn1	nt	-5.3	nt	nt	nt
CC(=O)Nc1nc(-c2ccc3c(c2)OCO3)cs1	-1.1	0.5	42.4	-1.3	0.0
Oc1ccc(N=Nc2ccc3c(c2)OCCO3)c2cccnc12	-0.6	-5.9	13.7	91.1*	-0.2
O=C(NCCc1ccccc1)C(c1cccs1)N(C(=O)c1csnn1)C1CC1 (stereo unspecified)	-0.6	-1.1	58.3*	nt	-0.1
CCOC(=O)N1CCN(c2ccc(C(F)(F)F)cn2)CC1	-1.2	7.9*	-6.2	nt	0.8
O=C(CSc1nc2ccccc2[nH]1)Nc1ccccc1F	-1.0	-1.5	2.3	nt	0.1
CC(=O)Nc1nc(-c2ccccc2)ns1	-1.0	3.7	9.4	5.0	-0.1
COc1ccccc1NC(=O)c1nn(C)cc1Br	-1.9	1.9	61.2*	0.4	-0.1
Cc1nn(-c2ccccc2)c2nc3c(cc12)C(=O)CCC3	-1.2	-4.0	55.0*	17.0	0.3
SMILES	Tb MetRS inh	SMARCA2 act	AHR activator	H9c2 TAG inh	Efflux pump mplx
CN(Cc1ccccc1F)C(=O)C1C2C=CC3(CN(Cc4ccccc4)C(=O)C13)O2 (stereo unspecified)	nt	-2.2	nt	nt	nt
COc1ccccc1NCC(=O)NN=C1CCS(=O)(=O)c2ccc(F)cc21	-0.4	1.7	49.2*	1.2	-0.2
Cc1ccc2c(c1)-n1c(nc3ccccc3c1=O)C(Cc1ccc(O)cc1)NC2=O (stereo unspecified)	nt	-0.1	1.9	nt	-0.4
Cc1cc(C(=O)NC2=NCCS2)cs1	-0.1	4.4	20.4	nt	-0.1
O=C(Nc1ccc2cccnc2c1)c1ccc(Br)cc1	-0.8	0.7	49.8*	nt	0.1
O=C(/C(=C/c1ccc(Cl)cc1)c1nc2ccccc2[nH]1)c1cccs1	0.1	nt	58.4*	nt	0.0
Cc1cccc(NC(=S)/N=C(\N)Nc2nc(C)c3ccc(C)cc3n2)c1	0.0	0.4	57.2*	18.4	-0.2
COc1ccc(OC)c(NC(=S)N(CCc2c(C)[nH]c3ccc(C)cc23)Cc2cccs2)c1	-0.2	-3.1	31.5	13.1	-0.1
Cn1c(=N)n(CC(=O)c2ccc(Br)cc2)c2ccccc21	1.4	3.8	55.0*	9.9	0.1
Cc1ccc(-c2nnc(SCC(=O)NNC(=S)Nc3ccccc3)n2C2CCCCC2)cc1	nt	-4.2	nt	nt	nt
O=C1/C(=C\c2cc(Br)cc(Br)c2O)SC(=S)N1Cc1ccccc1	-0.2	nt	0.7	nt	1.5*
CCCCCc1cc(=O)oc2c(C(CCN3CCCC(C)C3)c3ccc(OC)cc3)c(OC)cc(OC)c12 (stereo unspecified)	-0.4	-0.1	3.0	95.9*	0.3
CCCCCCCCN1C(=O)[C@@H](CC(=O)NCC2CCCCC2)C[C@@]2(C(=O)OC)C1=C[C@H](C(C)C)O[C@@H]2C1CC1	nt	-2.5	nt	nt	nt
Clc1ccc(OCCCN2CCCC2)cc1Cl	-0.3	7.8*	2.8	nt	0.4
Cc1cc(C)c(-c2cc(NC(=O)CSc3nncn3C)n(-c3ccccc3)n2)cc1C	-0.5	1.0	64.4*	nt	0.1
NC(=S)N/N=C/c1ccc(-c2ccc(Cl)c(Cl)c2)o1	0.2	2.2	48.2*	16.9	-0.1
CCn1c(/C=C/N(C(C)=O)c2ccccc2)[n+](CC)c2ccc(Cl)cc21	-0.4	-0.4	23.7	nt	-7.3
C[C@@H]1CCN(C2CC2)S(=O)(=O)c2c(cccc2N2CCC[C@H]2C)O1	nt	-3.5	nt	nt	nt
O=C(NC1CCCC(C(F)(F)F)C1)c1ccc([N+](=O)[O-])o1 (stereo unspecified)	-0.3	7.9*	-1.4	101.4	0.1
COc1cc(NC(=O)c2ccccc2)c(C)cc1NC(=O)CSc1nnc(-c2ccco2)n1Cc1ccco1	nt	-2.6	nt	nt	nt
COc1ccc(-c2[nH]c(-c3cccc(OC)c3)nc2SCC(=O)NCc2ccco2)cc1	-0.5	-2.7	77.4*	10.6	0.2
C[C@H](O)[C@@H]1C(=O)N2CCc3c([nH]c4c(-c5ccccc5)cccc34)[C@@H]2C[C@@H]1N(C)C(=S)NCCc1ccccc1	nt	-2.2	nt	nt	nt
CCOc1ncccc1C(=O)OCc1ccc(Cl)cc1	0.0	-1.7	-0.1	nt	0.1
CN(C)Cc1c(C(=O)Nc2ccccc2)[nH]c2ccccc12	-0.1	5.6	72.2*	-17.9	-0.3
Nc1ccc2cn[nH]c2c1	0.5	-1.3	48.6*	2.4	0.0
Cn1c(/C=N/NC(=O)c2ccccc2)nc2ccccc21	0.2	-1.1	-3.9	nt	-0.1
OC(c1ccccc1)(c1ccccc1)C1CCN(CCCOc2ccc(-c3ccncc3)cc2)CC1	nt	5.5	nt	nt	nt

From PubChem
